From ChEMBL document CHEMBL2346654, “Discovery of biological evaluation of pyrazole/imidazole amides as mGlu5 receptor negative allosteric modulators” (Bioorg Med Chem Lett, 2013)
Values belong to the compound of their own block, whether it stands above or below them.

Assays:
[1] = Half life in rat liver microsomes
[2] = molecular target: T1, Metabotropic glutamate receptor 5 (Homo sapiens, UniProt P41594); assay: Negative allosteric modulation of human mGluR5 expressed in HEK293 cells assessed as calcium mobilization by FLIPR assay; type: functional, cell-based
Target sequence in this assay (P41594 whole entry): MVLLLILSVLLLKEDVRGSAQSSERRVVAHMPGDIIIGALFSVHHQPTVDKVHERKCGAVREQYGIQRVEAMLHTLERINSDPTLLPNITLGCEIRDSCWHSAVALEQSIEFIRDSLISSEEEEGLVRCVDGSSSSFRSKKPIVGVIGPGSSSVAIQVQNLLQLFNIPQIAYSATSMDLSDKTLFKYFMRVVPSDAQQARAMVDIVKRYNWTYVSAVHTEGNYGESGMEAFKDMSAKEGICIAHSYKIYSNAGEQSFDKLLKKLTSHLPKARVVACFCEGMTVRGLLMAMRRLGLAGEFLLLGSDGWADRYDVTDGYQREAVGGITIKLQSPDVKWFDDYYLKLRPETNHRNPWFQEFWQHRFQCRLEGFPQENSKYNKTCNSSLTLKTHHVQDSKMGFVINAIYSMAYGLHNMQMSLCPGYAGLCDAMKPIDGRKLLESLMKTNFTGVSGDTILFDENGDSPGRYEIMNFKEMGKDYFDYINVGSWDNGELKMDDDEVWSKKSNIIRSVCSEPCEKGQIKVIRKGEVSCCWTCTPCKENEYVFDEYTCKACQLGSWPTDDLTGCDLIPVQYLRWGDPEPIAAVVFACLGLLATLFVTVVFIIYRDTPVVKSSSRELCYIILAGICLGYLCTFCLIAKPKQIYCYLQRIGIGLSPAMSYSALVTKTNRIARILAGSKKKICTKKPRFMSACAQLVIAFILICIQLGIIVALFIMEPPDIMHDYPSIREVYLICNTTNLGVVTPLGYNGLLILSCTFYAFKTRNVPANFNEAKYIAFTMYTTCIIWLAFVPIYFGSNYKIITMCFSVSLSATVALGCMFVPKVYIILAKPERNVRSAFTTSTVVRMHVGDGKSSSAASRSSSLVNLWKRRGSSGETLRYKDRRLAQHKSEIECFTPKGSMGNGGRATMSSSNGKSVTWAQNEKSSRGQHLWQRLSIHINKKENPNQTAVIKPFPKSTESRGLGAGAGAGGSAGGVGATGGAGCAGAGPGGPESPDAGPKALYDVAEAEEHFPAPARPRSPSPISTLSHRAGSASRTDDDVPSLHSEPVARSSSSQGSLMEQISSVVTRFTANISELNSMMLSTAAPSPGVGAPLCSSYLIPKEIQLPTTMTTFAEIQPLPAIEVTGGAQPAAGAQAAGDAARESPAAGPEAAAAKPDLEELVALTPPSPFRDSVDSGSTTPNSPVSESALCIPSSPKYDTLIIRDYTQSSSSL

[3] = Half life in mouse liver microsomes
[4] = Half life in human liver microsomes
[5] = molecular target: T1, Metabotropic glutamate receptor 5; assay: Negative allosteric modulation of human mGluR5 expressed in HEK293 cells assessed as calcium mobilization at 2 uM by FLIPR assay; type: functional, cell-based
Target sequence in this assay (P41594 21-1212 limits assumed): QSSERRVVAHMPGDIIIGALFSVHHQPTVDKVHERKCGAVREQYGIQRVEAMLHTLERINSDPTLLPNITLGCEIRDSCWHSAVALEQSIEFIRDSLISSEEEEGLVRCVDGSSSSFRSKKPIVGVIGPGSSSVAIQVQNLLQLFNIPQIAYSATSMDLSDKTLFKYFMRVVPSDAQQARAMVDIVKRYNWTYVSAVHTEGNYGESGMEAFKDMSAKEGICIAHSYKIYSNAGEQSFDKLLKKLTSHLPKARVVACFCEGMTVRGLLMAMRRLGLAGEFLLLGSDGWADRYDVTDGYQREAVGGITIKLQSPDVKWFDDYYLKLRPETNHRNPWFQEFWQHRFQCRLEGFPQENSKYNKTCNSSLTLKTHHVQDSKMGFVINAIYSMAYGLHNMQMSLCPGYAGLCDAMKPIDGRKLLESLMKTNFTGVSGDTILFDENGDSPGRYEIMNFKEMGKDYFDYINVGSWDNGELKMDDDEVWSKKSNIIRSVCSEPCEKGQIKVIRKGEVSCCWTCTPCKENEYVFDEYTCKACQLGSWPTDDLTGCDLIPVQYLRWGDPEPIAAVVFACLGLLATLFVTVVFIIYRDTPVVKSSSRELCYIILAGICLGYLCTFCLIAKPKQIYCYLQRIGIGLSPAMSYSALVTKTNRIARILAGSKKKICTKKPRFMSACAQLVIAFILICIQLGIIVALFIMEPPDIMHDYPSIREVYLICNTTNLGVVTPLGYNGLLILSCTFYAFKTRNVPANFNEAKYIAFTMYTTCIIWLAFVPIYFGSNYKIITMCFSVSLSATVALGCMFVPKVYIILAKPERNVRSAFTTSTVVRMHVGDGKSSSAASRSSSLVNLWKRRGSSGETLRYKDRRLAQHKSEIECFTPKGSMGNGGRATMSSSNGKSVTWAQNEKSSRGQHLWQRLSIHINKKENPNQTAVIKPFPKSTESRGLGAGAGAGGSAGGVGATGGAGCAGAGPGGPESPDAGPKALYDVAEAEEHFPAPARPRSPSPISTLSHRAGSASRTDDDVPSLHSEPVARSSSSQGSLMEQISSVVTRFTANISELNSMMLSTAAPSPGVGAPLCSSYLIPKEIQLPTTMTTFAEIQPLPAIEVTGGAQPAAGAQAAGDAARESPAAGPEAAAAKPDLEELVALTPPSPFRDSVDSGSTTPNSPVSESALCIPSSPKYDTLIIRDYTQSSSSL

[6] = molecular target: T1, Metabotropic glutamate receptor 5; assay: Negative allosteric modulation of human mGluR5 expressed in HEK293 cells assessed as calcium mobilization at 10 uM by FLIPR assay; type: functional, cell-based
Target sequence in this assay (P41594 21-1212 limits assumed): as above

[7] = system: Mus musculus; assay: Antidepressant activity in ICR mouse assessed as decrease in immobility time at 10 mg/kg, po administered 1 hr before test measured for 4 mins following training for 2 mins by forced swimming test; type: functional; parameters: scale not given: the % may be the effect or the level left
Summary of the method: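 Mouse forced swim test: ICR mice dosed orally 1 h before testing; 2 min training, then immobility duration recorded over 4 min. Activity expressed as % decrease in immobility duration. Mean ± SEM, n = 8; Dunnett's multiple comparisons after one-way ANOVA (p < 0.05).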

[8] = molecular target: T1, Metabotropic glutamate receptor 5; assay: Negative allosteric modulation of human mGluR5 expressed in HEK293 cells assessed as calcium mobilization at 1 uM by FLIPR assay; type: functional, cell-based
Target sequence in this assay (P41594 21-1212 limits assumed): as above

half-life ([1]; microsomes): 0.917 h
IC50 [2]: 4.7 nM
half-life ([3]; microsomes): 0.533 h
half-life ([4]; microsomes): 2 h
Structure (SMILES): Cc1cccc(NC(=O)c2nn(C)c(-c3cccc(Cl)c3)c2C)n1

IC50 [2]: 63 nM
Structure (SMILES): O=C(Nc1cccc(Cl)c1)c1noc2c1CCC2

half-life ([1]; liver microsomes): 1.12 h
IC50 [2]: 90.8 nM
half-life ([3]; liver microsomes): 0.217 h
half-life ([4]; liver microsomes): 0.433 h
Structure (SMILES): Cc1ccc(NC(=O)c2nn(C)c(-c3ccc(F)cc3)c2C)nc1

inhibition [5]: 5.6%
Structure (SMILES): Cc1cccc(NC(=O)c2nn(C)c(OC3CCNCC3)c2C)n1

IC50 [2]: 92 nM
Structure (SMILES): Cc1cccc(NC(=O)c2nn(C)c(OC3CCCCC3)c2C)n1

inhibition [6]: 26%
Structure (SMILES): Cc1cccc(NC(=O)c2nn(C)c(-c3ccccc3)c2-c2ccccc2)n1

half-life ([1]; liver microsomes): 2.23 h
IC50 [2]: 5.8 nM
half-life ([3]; liver microsomes): 1.55 h
half-life ([4]; liver microsomes): 2.03 h
Structure (SMILES): Cc1cccc(NC(=O)c2nc(C)n(-c3ccc(Cl)c(Cl)c3)c2C)n1
Activity [7]: 85.2%

half-life ([1]; microsomes): 1.02 h
IC50 [2]: 16.4 nM
half-life ([3]; microsomes): 0.75 h
half-life ([4]; microsomes): 2.03 h
Structure (SMILES): Cc1csc(NC(=O)c2nn(C)c(-c3ccc(F)cc3)c2C)n1
Activity [7]: 32.8%

Structure (SMILES): Cc1cccc(NC(=O)c2nn(C)c3ccccc23)n1
IC50 [2]: > 1000 nM

half-life ([1]; microsomes): > 5 h
IC50 [2]: 46.2 nM
half-life ([3]; microsomes): > 5 h
half-life ([4]; microsomes): > 5 h
Structure (SMILES): Cc1cccc(NC(=O)c2nc(C)n(-c3ccc(C(F)(F)F)cc3)c2C)n1

half-life ([1]; microsomes): 1.77 h
IC50 [2]: 13 nM
half-life ([3]; microsomes): 0.3 h
half-life ([4]; microsomes): 0.733 h
Structure (SMILES): Cc1cccc(NC(=O)c2nc(C)n(-c3ccc(F)cc3)c2C)n1
Activity [7]: 52.1%

half-life ([1]; liver microsomes): 1.9 h
IC50 [2]: 41.6 nM
half-life ([3]; liver microsomes): > 5 h
half-life ([4]; liver microsomes): > 5 h
Structure (SMILES): Cc1c(C(=O)Nc2ccnc(F)c2)nn(C)c1-c1ccc(F)cc1
Activity [7]: 15.5%

Structure (SMILES): Cc1nc(C#Cc2cccnc2)cs1
Activity [7]: 14%

inhibition [8]: 11.6%
Structure (SMILES): Cc1cccc(NC(=O)c2nn(C)c(OC3CCOCC3)c2C)n1

half-life ([1]; liver microsomes): 2.47 h
IC50 [2]: 2.3 nM
half-life ([3]; liver microsomes): 3.25 h
half-life ([4]; liver microsomes): 1.78 h
Structure (SMILES): Cc1cccc(NC(=O)c2nn(C)c(-c3ccc(Cl)c(Cl)c3)c2C)n1
Activity [7]: 45.8%

IC50 [2]: > 1000 nM
Structure (SMILES): Cc1cccc(NC(=O)c2c3c(nn2C)CCCC3)n1

IC50 [2]: 5.3 nM
Structure (SMILES): Cc1ccc(-c2c(C)c(C(=O)Nc3cccc(C)n3)nn2C)cc1
Activity [7]: 30.8%

inhibition [8]: -7.7%
Structure (SMILES): Cc1cccc(NC(=O)c2nn(C)c(OC3CCN(C)CC3)c2C)n1

half-life ([1]; microsomes): 1.98 h
IC50 [2]: 82.3 nM
half-life ([3]; microsomes): 0.167 h
half-life ([4]; microsomes): 1.52 h
Structure (SMILES): Cc1ccnc(NC(=O)c2nn(C)c(-c3ccc(F)cc3)c2C)c1

inhibition [5]: 37%
Structure (SMILES): CCCc1c(C(=O)Nc2cccc(C)n2)nn(C)c1-c1ccccc1

half-life ([1]; liver microsomes): 0.133 h
IC50 [2]: 25 nM
half-life ([3]; liver microsomes): 0.467 h
half-life ([4]; liver microsomes): 1.38 h
Structure (SMILES): Cc1cccc(NC(=O)c2nn(C)c(C3CCCCC3)c2C)n1

half-life ([1]; liver microsomes): 0.733 h
IC50 [2]: 139 nM
half-life ([3]; liver microsomes): 1.43 h
half-life ([4]; liver microsomes): 1 h
Structure (SMILES): Cc1nc(NC(=O)c2nc(C)n(-c3ccc(F)cc3)c2C)ccc1F

IC50 [2]: 3.8 nM
Structure (SMILES): Cc1cccc(NC(=O)c2nn(C)c(-c3ccc(Cl)cc3)c2C)n1
Activity [7]: 51.4%

IC50 [2]: 77 nM
Structure (SMILES): Cc1nc(C(=O)Nc2cccc(C#N)n2)c(C)n1-c1ccc(F)cc1

IC50 [2]: 373 nM
Structure (SMILES): O=C(Nc1cc(Cl)ccc1O)c1noc2c1CCC2

half-life ([1]; liver microsomes): 1.07 h
IC50 [2]: 5.3 nM
half-life ([3]; liver microsomes): 0.3 h
half-life ([4]; liver microsomes): 0.533 h
Structure (SMILES): Cc1cccc(NC(=O)c2nn(C)c(-c3cc(F)cc(F)c3)c2C)n1

half-life ([1]; liver microsomes): 1.13 h
IC50 [2]: 24.2 nM
half-life ([3]; liver microsomes): 0.617 h
half-life ([4]; liver microsomes): 1.6 h
Structure (SMILES): Cc1nc(C(=O)Nc2cccc(F)n2)c(C)n1-c1ccc(F)cc1

half-life ([1]; microsomes): 1.45 h
IC50 [2]: 14.5 nM
half-life ([3]; microsomes): 1.17 h
half-life ([4]; microsomes): 1.27 h
Structure (SMILES): Cc1cccc(NC(=O)c2nc(C)n(-c3ccc(F)c(Cl)c3)c2C)n1

half-life ([1]; microsomes): 2.38 h
IC50 [2]: 195 nM
half-life ([3]; microsomes): 0.4 h
half-life ([4]; microsomes): 2.1 h
Structure (SMILES): Cc1c(C(=O)Nc2cc(Cl)ccn2)nn(C)c1-c1ccc(F)cc1
